For data set [1], the system named is Left cardiac atrium. Briefly: Antiarrhythmic activity in 50 Hz sinusoidal alternating current-induced guinea pig left atrium arrhythmias model assessed as increase in threshold of ac-arrhythmia at 1 x 10^-5 M measured for every 30 mins relative to control. It is filed as functional, Cavia porcellus. The following applies: dose 1 10^-5M, 0.5 h, at 10 µM. In a few lines:
(§1)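 Guinea pig left atria mounted between platinum field electrodes in modified Krebs-Henseleit (pH 7.4, 95% O2–5% CO2, 35 °C), isometric force recorded. 50 Hz sinusoidal AC of rising strength applied; current intensity (mA/cm²) producing extra beats taken as ac-arrhythmia threshold. Stabilized 60 min, then compounds added cumulatively every 30 min.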

In data set [2] the test system is Left cardiac atrium. The experiment in a line: Antiarrhythmic activity in 50 Hz sinusoidal alternating current-induced guinea pig left atrium arrhythmias model assessed as increase in threshold of ac-arrhythmia measured for every 30 mins relative to control. It is filed as functional, tissue-based. Conditions: Cavia porcellus, 0.5 h.
In data set [3] the test system is Left cardiac atrium. Briefly: Negative inotropic activity in guinea pig left atrium assessed as decrease in 1 Hz driven developed tension at 1 x 10^-7 M relative to control. The following applies: 0.1 µM, dose 1 10^-7M. In kind it is ADME, tissue-based, Cavia porcellus. On the set-up: scale not given: the % may be the effect or the level left. Put shortly:
(§2)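 Guinea pig left atria paced at 1 Hz (rectangular pulses 0.6–0.8 ms, […]) in PSS, pH 7.4, 35 °C, 95% O2–5% CO2. Isometric developed tension recorded. Cumulative concentrations 0.01–100 μM in PSS, each added after steady state. Change expressed as percent of control (n = 5–6).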

Data set [4] concerns Left cardiac atrium. Briefly: Negative inotropic activity in guinea pig left atrium assessed as decrease in 1 Hz driven developed tension. In kind it is tissue-based. The following applies: Cavia porcellus.
The test system of data set [5] is Right cardiac atrium. Briefly: Negative inotropic activity in guinea pig spontaneously beating right atrium assessed as decrease in developed tension at 5 x 10^-6 M relative to control. In kind it is ADME, tissue-based, Cavia porcellus. Also on record: scale not given: the % may be the effect or the level left. The following applies: 5 µM, dose 5 10^-6M. In a few lines: (§3)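 Spontaneously beating guinea pig right atria in PSS, pH 7.4, 35 °C, gassed with 95% O2–5% CO2. Isometric recording of rate and developed force. Compounds added cumulatively, 0.01–100 μM, each after steady state. Percent change from control; rate data n = 7–8. EC50 by probit analysis.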

For data set [6], the system named is Right cardiac atrium. Briefly: Negative inotropic activity in guinea pig spontaneously beating right atrium assessed as decrease in developed tension. The following applies: Cavia porcellus. In kind it is ADME, tissue-based. In a few lines:
(§4)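 Isometric recording of rate and developed force. Compounds added cumulatively, 0.01–100 μM, each after steady state. Percent change from control; rate data n = 7–8. EC50 by probit analysis.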

The test system of data set [7] is Right cardiac atrium. Briefly: Negative chronotropic activity in guinea pig spontaneously beating right atrium assessed as decrease in atrial rate at 1 x 10^-5 M relative to control. It is filed as ADME, tissue-based, Cavia porcellus. Also on record: scale not given: the % may be the effect or the level left. The following applies: 10 µM, dose 1 10^-5M. Put shortly:
as §4

The test system of a further data set is Aorta. Briefly: Inhibition of calcium-induced contraction in K+-depolarized guinea pig aortic strips at 1 x 10^-4 M relative to control. In kind it is tissue-based. Conditions: Cavia porcellus, dose 1 10^-4M. In a few lines: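 Helicoidal guinea pig aortic strips at 1 g resting force in PSS at 35 °C, contracted with 80 mM KCl (K+ replacing Na+). At plateau (about 45 min), compounds added cumulatively, 0.1–100 μM.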

Data set [8] concerns Ileum. The experiment in a line: Inhibition of calcium-induced contraction in K+-depolarized guinea pig longitudinal smooth muscle at 1 x 10^-5 M relative to control. In kind it is tissue-based. The following applies: Cavia porcellus, dose 1 10^-5M.
Data set [9] deals with Ileum. Briefly: Inhibition of calcium-induced contraction in K+-depolarized guinea pig longitudinal smooth muscle. It is filed as tissue-based. The following applies: Cavia porcellus.
A short description of data set [10]: Toxicity in mouse assessed as motor coordination impairment by measuring number of falls from rotarod at 25 mg/kg, ip measured after 30 mins by rotarod test. The following applies: in vivo, 0.5 h. It is filed as organism-based. For orientation: In the rotarod test animals must keep their balance on a rotating rod.
A short description of data set [11]: Toxicity in mouse assessed as motor coordination impairment by measuring number of falls from rotarod at 25 mg/kg, ip measured after 45 mins by rotarod test. Conditions: in vivo. In kind it is organism-based.
Data set [12] in a line: Toxicity in mouse assessed as motor coordination impairment by measuring number of falls from rotarod at 25 mg/kg, ip measured after 60 mins by rotarod test. In kind it is organism-based. The following applies: in vivo, 1 h.
Data set [13] can be described thus: Toxicity in mouse assessed as motor coordination impairment by measuring number of falls from rotarod at 50 mg/kg, ip measured after 30 mins by rotarod test. It is filed as organism-based. The following applies: in vivo, 0.5 h.
Data set [14] is described as follows: Toxicity in mouse assessed as motor coordination impairment by measuring number of falls from rotarod at 50 mg/kg, ip measured after 45 mins by rotarod test. In kind it is organism-based. Conditions: in vivo.
The nature of data set [15]: Toxicity in mouse assessed as motor coordination impairment by measuring number of falls from rotarod at 50 mg/kg, ip measured after 60 mins by rotarod test. In kind it is organism-based. Conditions: in vivo, 1 h.
Data set [16] relates to HepG2. The experiment in a line: Cytotoxicity against human HepG2 cells at EC50 concentration incubated for 2 hrs by MTT assay. It is filed as cell-based. The following applies: hepg2, 2 h. Put shortly: (§5)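 HepG2 cells in DMEM with 10% FBS at 37 °C, 5% CO2, grown to 70% confluence. 10^4 cells/well treated in serum-free medium for 2 h. MTT at 0.5 mg/mL for 2 h, formazan dissolved in DMSO, absorbance read at 570 nm. Viability as percent of control MTT reduction; sextuplicate, repeated twice.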

For data set [17], the system named is HepG2. The experiment in a line: Cytotoxicity against human HepG2 cells at 10 times of EC50 concentration incubated for 2 hrs by MTT assay. In kind it is cell-based. Conditions: hepg2, 2 h. In a few lines:
as §5
(In general: Tetrazolium dyes change colour on reduction, which living cells bring about.)

Data set [18] is described as follows: Binding affinity to P-gp in dog MDCK-MDR1 cells using calcein-AM as substrate after 30 mins by fluorescence analysis. In kind it is ADME, cell-based. Conditions: Canis lupus familiaris, MDCK-MDR1, 0.5 h.
In data set [19] the test system is Left cardiac atrium. The experiment in a line: Potency index, ratio of mexiletine EC50 to test compound EC50 for antiarrhythmic activity in guinea pig left atrium model of current induced arrhythmias assessed as increase in threshold of ac-arrhythmia. In kind it is functional, Cavia porcellus.
Data set [20] concerns Left cardiac atrium. The experiment in a line: Potency index, ratio of mexiletine EC50 to test compound EC50 for negative inotropic activity in guinea pig left atrium assessed as decrease in developed tension. In kind it is ADME, tissue-based, Cavia porcellus.
The subject of data set [21] is Left cardiac atrium. Briefly: Negative inotropic activity in guinea pig left atrium assessed as decrease in 1 Hz driven developed tension at 1 x 10^-5 M relative to control. It is filed as tissue-based, Cavia porcellus. On the set-up: scale not given: the % may be the effect or the level left. Conditions: 10 µM, dose 1 10^-5M. Put shortly:
as §2

Data set [22] has as its system Ileum. The experiment in a line: Inhibition of calcium-induced contraction in K+-depolarized guinea pig longitudinal smooth muscle at 5 x 10^-5 M relative to control. In kind it is tissue-based. The following applies: Cavia porcellus, dose 5 10^-5M.
Data set [23] is described as follows: Binding affinity to P-gp in dog MDCK-MDR1 cells using calcein-AM as substrate at 100 uM after 30 mins by fluorescence analysis. The following applies: mdck-mdr1, 0.5 h. In kind it is ADME, cell-based, Canis lupus familiaris. In a few lines: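 MDCK-MDR1 cells, 50,000/well, grown to confluence overnight. Compounds in medium incubated 30 min at 37 °C. Calcein-AM then added at 2.5 μM final for 30 min. Cells washed with ice-cold PBS; fluorescence read at 485/535 nm against untreated basal level.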

Data set [24] concerns Left cardiac atrium. The experiment in a line: Antiarrhythmic activity in 50 Hz sinusoidal alternating current-induced guinea pig left atrium arrhythmias model assessed as increase in threshold of ac-arrhythmia at 1 x 10^-4 M measured for every 30 mins relative to control. It is filed as functional, Cavia porcellus. Conditions: dose 1 10^-4M, 0.5 h, at 100 µM. In a few lines: as §1

Data set [25] relates to Left cardiac atrium. Briefly: Negative inotropic activity in guinea pig left atrium assessed as decrease in 1 Hz driven developed tension at 1x 10^-4 M relative to control. Conditions: 100 µM, dose 1 10^-4M. In kind it is ADME, tissue-based, Cavia porcellus. On the set-up: scale not given: the % may be the effect or the level left. Put shortly: as §2
In data set [26] the test system is Right cardiac atrium. Briefly: Negative chronotropic activity in guinea pig spontaneously beating right atrium assessed as decrease in atrial rate at 1 x 10^-4 M relative to control. It is filed as ADME, tissue-based, Cavia porcellus. On the set-up: scale not given: the % may be the effect or the level left. Conditions: 100 µM, dose 1 10^-4M. Put shortly:
as §3

Data set [27] has as its system Right cardiac atrium. Briefly: Negative chronotropic activity in guinea pig spontaneously beating right atrium assessed as decrease in atrial rate. In kind it is tissue-based. The following applies: Cavia porcellus. In a few lines:
as §3

Data set [28] deals with Ileum. The experiment in a line: Inhibition of calcium-induced contraction in K+-depolarized guinea pig longitudinal smooth muscle at 1 x 10^-4 M relative to control. It is filed as tissue-based. Conditions: Cavia porcellus, dose 1 10^-4M.

Consider `Cc1cccc(C)c1OCC(N)Cc1ccccc1.Cl` (stereo not given), for which the Activity is reported as 169% in the data set on Left cardiac atrium [1]; 79% in the data set on Left cardiac atrium [3]; 57% with Right cardiac atrium [5]; 24% in the data set with Right cardiac atrium [7]; 2.9 in data set [10]; 1.9 in data set [11]. The Activity in [12] is 1.2; in data set [13], 4.4; in data set [14], 3.5; in data set [15], 1.3; in the data set on HepG2 [16], “Non-Toxic”; in the data set with HepG2 [17] it was “Non-Toxic”. The EC50 in the data set with Left cardiac atrium [2] was 4.36 µM; with Left cardiac atrium [4], 12 nM; in the data set with Right cardiac atrium [6], 66 nM; in [18], 8.4 µM. Further, the inhibition at 100 µM in the data set with Aorta turned out to be 33%. The inhibition at 10 µM in the data set on Ileum [8] was found to be 73%. The IC50 in the data set on Ileum [9] turned out to be 3.6 µM. The figures for the “Ratio EC50” value with Left cardiac atrium [19] and in the data set on Left cardiac atrium [20] were 2.7 and 4, respectively.

As for `Cc1cccc(C)c1OCC(N)C(C)(C)C.Cl` (stereo not given), the Activity in the data set with Left cardiac atrium [1] was 71%; in the data set on Left cardiac atrium [21] it was 92%; in the data set on Right cardiac atrium [5], 77%; with Right cardiac atrium [7], 7%; in data set [10], 2.7; in data set [11], 1.7. Moreover, the Activity in data set [12] is 0.8; in [13], 3.1; in [14], 1.8; in [15] it was 1.2; with HepG2 [16] it was “Non-Toxic”; in the data set on HepG2 [17], “Non-Toxic”. Besides, the Activity entry in data set [23] is “Not Active”. The EC50 came out at 2.11 µM in the data set with Left cardiac atrium [2], 42 nM in the data set with Left cardiac atrium [4] and 1020 nM with Right cardiac atrium [6]. For the same molecule, the inhibition at 100 µM with Aorta was determined as 38%. Also, the inhibition at 50 µM in the data set with Ileum [22] was found to be 73%. The IC50 in the data set on Ileum [9] came out at 10.7 µM.

Turning to `Cc1cccc(C)c1OCC(N)C(C)C.Cl` (stereo not given), the Activity was 145% in the data set on Left cardiac atrium [24]; 84% with Left cardiac atrium [25]; 55% in the data set with Right cardiac atrium [26]; 2.6 in [10]; 2.2 in data set [11]; 1.1 in data set [12]. Further, the Activity was 3 in [13]; 2.1 in data set [14]; 1 in data set [15]; “Non-Toxic” in the data set on HepG2 [16]; “Non-Toxic” in the data set with HepG2 [17]; “Not Active” in [23]. In addition, the EC50 with Left cardiac atrium [2] worked out at 18.4 µM; in the data set with Left cardiac atrium [4], 21 nM; in the data set with Right cardiac atrium [27], 13.1 µM. Moreover, the inhibition at 100 µM with Aorta is 11%; in the data set on Ileum [28], 88%. In the data set with Ileum [9], the IC50 is 19.6 µM.

`Cc1cccc(C)c1OCC(C)N.Cl` (stereo not given) [MEXILETINE HYDROCHLORIDE]: the Activity in the data set with Left cardiac atrium [24] was 64%; in the data set on Left cardiac atrium [21] it was 90%; in data set [10], 1.3; in data set [11], 0.8; in data set [13], 3.8; in data set [14] it was 3.5. Also, the Activity result in [23] was “Not Active”. Besides, the EC50 with Left cardiac atrium [2] turned out to be 11.6 µM; in the data set on Left cardiac atrium [4] it was 45 nM; in the data set with Right cardiac atrium [27] it was 0.014 µM. In addition, the inhibition at 100 µM in the data set on Aorta is 5%; in the data set on Ileum [28] it was 81%.

One may read the EC50 as the concentration needed to bring the measured effect to its halfway point. The term inhibition denotes how much of the control response was suppressed. As usually defined, the IC50 is the concentration needed to halve the response being measured.

The record behind these values is ChEMBL document CHEMBL4715731, “Synthesis, antiarrhythmic activity, and toxicological evaluation of mexiletine analogues” (Eur J Med Chem, 2016).
